This note sets out measurements from ChEMBL document CHEMBL1123198, “Stereoselective syntheses of the trans-decahydroquinoline-5-carboxylic acid epimers. Diastereomeric zwitterionic probes of gamma-aminobutyric acid related biological properties in vitro and in vivo” (1986).

The species entered for one experiment is Rattus norvegicus. Description: Cyclic AMP accumulation in Rat brain cerebral cortical slices by the compound, activity expressed as % conversion. The experiment is classed as functional. Summed up: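 Rat cerebral cortical slices were used for cAMP accumulation. cAMP was isolated by double-column chromatography. Values are means of two experiments, each run in duplicate.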

Experiment [1] deals with GABA B receptor (Rattus norvegicus) (UniProt Q9Z0U4+O88871). The experiment is described as follows: Displacement of [3H]-GABA from Gamma-aminobutyric acid type B receptor in rat brain membranes. The experiment is classed as cell membranes. The arrangement: concentration or dose not given beside the values. Summed up:
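GABA-B binding: rat brain membranes were incubated with [3H]GABA plus 40 µM isoguvacine to block GABA-A sites. Nonspecific binding was defined with 100 µM baclofen. Values are means of three experiments, each in duplicate; standard errors were below 20%.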
A general note: Displacement assays read how much labelled ligand stays bound in the presence of the test substance.

In experiment [2] the target is T1, GABA-A receptor; anion channel (Rattus norvegicus) (UniProt O09028+P15431+P18506+P18508+P19969+P20236+P23574+P23576+P28471+P28473+P30191+P62813+P63079+P63138+Q91ZM7+Q9ES14). Description: Displacement of [3H]diazepam binding in rat brain membranes. The experiment is classed as cell membranes. Details: unit not given here. The method, boiled down:
(§1)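 [3H]Diazepam binding, alone and GABA-activated, was measured in brain membranes. Nonspecific binding was taken with 1 µM unlabelled diazepam. Values are means of two experiments, each in duplicate.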

Experiment [3] deals with T1, GABA-A receptor; anion channel (Rattus norvegicus). Description: Displacement of GABA activated [3H]diazepam binding in rat brain membranes. Format: cell membranes. The method, boiled down:
as §1

For experiment [4] the target is unchanged. Description: Displacement of [3H]-GABA from Gamma-aminobutyric acid A receptor in rat brain membranes. Format: cell membranes. Details: concentration or dose not given beside the values. The method, boiled down:
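GABA-A binding used [3H]GABA as ligand, with nonspecific binding taken in 1 mM unlabelled GABA. Values are means of three experiments, each in duplicate; standard error of the means was below 10%.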

Experiment [5] deals with GABA transporter (Rattus norvegicus) (UniProt P31647+P23978+P31646+P48056). Description: Inhibition of [3H]GABA uptake from rat brain membranes. The experiment is classed as functional, cell membranes. As to conditions: Membrane, concentration not given here. Summed up:
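High-affinity [3H]GABA uptake was measured into rat brain synaptosomes. Values are means of two experiments.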

Experiment [6] deals with T1, GABA-A receptor; anion channel (Rattus norvegicus). Description: Displacement of [35S]TBPS from GABA-A receptor of rat brain membranes. The experiment is classed as cell membranes. As to conditions: Membrane. The arrangement: concentration or dose not given beside the values. The method, boiled down:
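[35S]TBPS binding assay with nonspecific binding defined by 10 µM unlabelled TBPS. Values are means of two experiments, each in duplicate.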

For experiment [7] the target is unchanged. The note with it: Brain, Brain membranes.
Experiment [8] deals with Mus musculus. The experiment is described as follows: Reversal of convulsant effect by Diazepam pretreatment (2 mg/kg) at 100 ug ICV dose, 4/4 mice affected. The experiment is classed as functional.
In experiment [9] the test system is Mus musculus. The experiment is described as follows: Reversal of convulsant effect by Diazepam pretreatment (5 mg/kg) at 100 ug ICV dose, 5/5 mice affected. The experiment is classed as functional.
The test system of experiment [10] is Mus musculus. The experiment is described as follows: Convulsant effect on ICV administration in mice at 50 ug. The experiment is classed as functional. The method, boiled down:
(§2)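 Mice under halothane anaesthesia got a 4 µL injection into the left ventricle at 25, 50 or 100 µg, with saline controls. Mice sat in a 1-L beaker and were watched for seizures from 2 min after injection, and for behaviour over 40 min. A seizure counted when tonic-clonic convulsions occurred and the mouse fell on its flank. Read-out: mice convulsing/mice tested, and seizure duration in min (mean ± SEM).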

The subject of experiment [11] is Mus musculus. Description: Reversal of convulsant effect by Diazepam pretreatment (10 mg/kg) at 100 ug ICV dose, 0/6 mice affected. The experiment is classed as functional.
Experiment [12] relates to Mus musculus. Description: Convulsant effect on ICV administration in mice at 50microg, 1/6 mice affected. The experiment is classed as functional. The method, boiled down: as §2
Experiment [13] relates to Mus musculus. The experiment is described as follows: Convulsant effect on ICV administration in mice at 25microg, 0/5 mice affected. Format: functional. Summed up: as §2
The test system of experiment [14] is Mus musculus. Description: Convulsant effect on ICV administration in mice at 100microg, 5/5 mice affected. The experiment is classed as functional. Summed up:
as §2

For experiment [15], the system named is Mus musculus. The experiment is described as follows: Convulsant effect on ICV administration in mice at 100 ug. The experiment is classed as functional. The method, boiled down:
as §2

For experiment [16], the species on record is Mus musculus. The experiment is described as follows: Reversal of convulsant effect by Diazepam pretreatment at 100 ug ICV dose, 5/5 mice affected. The experiment is classed as functional.
Experiment [17] has as its system Mus musculus. The experiment is described as follows: Reversal of convulsant effect by Diazepam pretreatment (2 mg/kg) at 100 ug ICV dose, 5/5 mice affected. Format: functional.
Experiment [18] concerns Mus musculus. The experiment is described as follows: Convulsant effect on ICV administration in mice at 50microg, 5/5 mice affected. The experiment is classed as functional. Summed up:
as §2

In experiment [19] the test system is Mus musculus. The experiment is described as follows: Reversal of convulsant effect by Diazepam pretreatment (5 mg/kg) at 100 ug ICV dose, 4/4 mice affected. The experiment is classed as functional.
Experiment [20] deals with Mus musculus. The experiment is described as follows: Reversal of convulsant effect by Diazepam pretreatment (10 mg/kg) at 100 ug ICV dose, 0/5 mice affected. Format: functional.
Experiment [21] has as its target T1, GABA-A receptor; anion channel (Rattus norvegicus). The note with it: Brain, Brain membranes. This is another data set of the same source.
The target is the same in experiment [22]. The experiment is described as follows: Displacement of [3H]diazepam binding to rat brain membranes at 100 uM concentration. The experiment is classed as cell membranes. As to conditions: Membrane. The method, boiled down:
as §1

For experiment [23] the target is unchanged. The experiment is described as follows: Displacement of GABA activated [3H]diazepam binding in rat brain membranes at 100 uM. The experiment is classed as cell membranes. Summed up: as §1

Molecules are shown by their SMILES. Where only a bound is given, the exact number is not on record here.

Usually inhibition stands for the percentage by which the read-out fell short of the control.

GABA transporter (Rattus norvegicus), sequence (P31646 whole entry, looked up): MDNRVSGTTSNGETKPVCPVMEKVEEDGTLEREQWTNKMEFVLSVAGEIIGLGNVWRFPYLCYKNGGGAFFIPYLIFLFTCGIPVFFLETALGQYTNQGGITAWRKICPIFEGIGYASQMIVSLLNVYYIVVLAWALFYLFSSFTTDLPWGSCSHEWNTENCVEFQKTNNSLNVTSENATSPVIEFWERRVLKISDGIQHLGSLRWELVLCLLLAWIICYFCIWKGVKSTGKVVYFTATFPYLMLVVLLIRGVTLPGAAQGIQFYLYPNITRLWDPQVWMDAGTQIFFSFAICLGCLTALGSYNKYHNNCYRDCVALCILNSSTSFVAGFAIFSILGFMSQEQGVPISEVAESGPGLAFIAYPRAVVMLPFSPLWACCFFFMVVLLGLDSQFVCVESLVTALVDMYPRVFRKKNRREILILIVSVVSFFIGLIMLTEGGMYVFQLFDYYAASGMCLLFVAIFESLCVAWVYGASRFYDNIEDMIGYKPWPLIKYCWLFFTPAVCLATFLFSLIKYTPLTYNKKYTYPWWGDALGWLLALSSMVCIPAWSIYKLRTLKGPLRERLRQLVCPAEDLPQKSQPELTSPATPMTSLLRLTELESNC
GABA transporter (Rattus norvegicus), sequence (P31647 whole entry, looked up): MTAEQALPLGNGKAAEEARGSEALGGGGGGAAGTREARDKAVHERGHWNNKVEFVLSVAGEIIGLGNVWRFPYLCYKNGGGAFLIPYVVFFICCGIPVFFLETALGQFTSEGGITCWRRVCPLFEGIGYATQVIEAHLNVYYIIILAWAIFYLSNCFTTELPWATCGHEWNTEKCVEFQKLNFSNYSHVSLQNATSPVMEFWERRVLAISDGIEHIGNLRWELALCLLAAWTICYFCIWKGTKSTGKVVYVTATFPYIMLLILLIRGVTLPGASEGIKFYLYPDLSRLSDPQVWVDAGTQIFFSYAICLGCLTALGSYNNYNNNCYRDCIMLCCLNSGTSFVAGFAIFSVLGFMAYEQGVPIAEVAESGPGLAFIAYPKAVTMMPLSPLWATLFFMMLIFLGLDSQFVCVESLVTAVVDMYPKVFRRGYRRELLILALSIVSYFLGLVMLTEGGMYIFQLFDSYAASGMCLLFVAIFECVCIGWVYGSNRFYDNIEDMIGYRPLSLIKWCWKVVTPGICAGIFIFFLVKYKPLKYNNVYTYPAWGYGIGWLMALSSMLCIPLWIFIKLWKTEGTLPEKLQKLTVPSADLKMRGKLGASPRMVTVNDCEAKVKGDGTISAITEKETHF
GABA transporter (Rattus norvegicus), sequence (P48056 whole entry, looked up): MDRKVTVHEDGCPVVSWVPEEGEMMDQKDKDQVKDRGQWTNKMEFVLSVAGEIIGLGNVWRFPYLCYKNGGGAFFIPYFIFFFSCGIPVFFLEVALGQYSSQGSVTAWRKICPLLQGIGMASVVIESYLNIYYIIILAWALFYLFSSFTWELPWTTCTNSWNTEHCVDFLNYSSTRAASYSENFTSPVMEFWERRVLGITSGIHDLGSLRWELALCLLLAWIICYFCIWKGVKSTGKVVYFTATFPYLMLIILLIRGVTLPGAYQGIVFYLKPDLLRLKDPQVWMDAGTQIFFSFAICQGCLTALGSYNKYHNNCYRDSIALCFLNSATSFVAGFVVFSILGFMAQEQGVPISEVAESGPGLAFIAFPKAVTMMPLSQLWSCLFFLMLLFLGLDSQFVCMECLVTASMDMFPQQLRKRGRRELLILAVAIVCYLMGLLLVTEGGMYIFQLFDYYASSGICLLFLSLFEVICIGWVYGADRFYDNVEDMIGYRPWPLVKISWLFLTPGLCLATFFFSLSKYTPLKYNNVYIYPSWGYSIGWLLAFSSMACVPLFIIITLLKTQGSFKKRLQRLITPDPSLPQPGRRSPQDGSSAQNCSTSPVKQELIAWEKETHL

Compound `CC(C)NCC(O)c1ccc(O)c(O)c1.NCC(CC(=O)O)c1ccc(Cl)cc1.O=C(O)[C@@H]1CCCC2NCCCC21` (stereo in doubt; form 4) had a Conversion in the experiment listed under Rattus norvegicus of 2.63%.

Regarding `CC(C)NCC(O)c1ccc(O)c(O)c1.O=C(O)[C@@H]1CCCC2NCCCC21` (stereo in doubt; form 2), the Conversion in the experiment listed under Rattus norvegicus worked out at 0.86%.

For the compound `CC(C)NCC(O)c1ccc(O)c(O)c1.NCC(CC(=O)O)c1ccc(Cl)cc1.O=C(O)[C@@H]1CCCC2NCCCC21` (stereo in doubt; form 1), the Conversion in the experiment filed under Rattus norvegicus was found to be 2.59%.

For `O=C(O)[C@@H]1CCCC2NCCCC21` (stereo in doubt; 3) [listing 1 of 2 here], the Displacement in experiment [1] was below 10%; in experiment [4], below 10%; in [6], below 5%. The Binding affinity (spec bound mg-1) in experiment [2] was 28.8; in [3], 59.1. Further, the inhibition in experiment [5] is below 5%.

In the case of `CC(C)NCC(O)c1ccc(O)c(O)c1.NCC(CC(=O)O)c1ccc(Cl)cc1.O=C(O)[C@@H]1CCCC2NCCCC21` (stereo in doubt; form 3), the Conversion in the experiment filed under Rattus norvegicus was determined as 2.81%.

As for `NCCCC(=O)O`, the Displacement in experiment [1] and in experiment [4] was 100% each time. In experiment [7], this compound yielded a Binding affinity (spec bound mg-1) of 55.4.

On to `CC(C)NCC(O)c1ccc(O)c(O)c1.O=C(O)C1CCCC2NCCCC21` (stereo not given), for which the Conversion in the experiment filed under Rattus norvegicus was 0.84%.

As to `O=C(O)[C@@H]1CCCC2NCCCC21` (stereo in doubt; form 2), the Displacement in experiment [1] is below 10%; in experiment [4], below 10%; in experiment [6], below 5%. Moreover, the results for the Binding affinity (spec bound mg-1) in [2] and in experiment [3] were 32 and 59.4, respectively. In [5], this compound came in with an inhibition of 15%.

Consider `O=C(O)C1CCCC2NCCCC21` (trans isomer), for which the Displacement is 38% in experiment [1], 43% in experiment [4] and below 5% in experiment [6]. For the same compound, the Binding affinity (spec bound mg-1) in [2] stood at 35; in [3], 65.5. Further, the Tonic-clonic seizure is given as 4 in the experiment with Mus musculus [8]; 5 in the experiment with Mus musculus [9]; 0 in the experiment on Mus musculus [11]; 1 in the experiment on Mus musculus [12]; 0 in the experiment on Mus musculus [13]; 5 in the experiment on Mus musculus [14]. The Tonic-clonic seizure in the experiment filed under Mus musculus [16] was determined as 5. In addition, the Duration of seizure in the experiment with Mus musculus [10] came to 0.8 min; in the experiment with Mus musculus [15], 11.7 min. The compound also came in with an inhibition in [5] below 5%.

`O=C(O)[C@@H]1CCCC2NCCCC21` (stereo in doubt; 3) [listing 2 of 2 here]: the Tonic-clonic seizure in the experiment with Mus musculus [17] turned out to be 5; with Mus musculus [18], 5; in the experiment with Mus musculus [19] it was 4; in the experiment on Mus musculus [13], 0; with Mus musculus [14] it was 5; in the experiment on Mus musculus [20], 0. The Tonic-clonic seizure in the experiment listed under Mus musculus [16] is 5. The Duration of seizure worked out at 9.5 min with Mus musculus [10] and 26.5 min in the experiment on Mus musculus [15].

On to `CC(C)NCC(O)c1ccc(O)c(O)c1.O=C(O)[C@@H]1CCCC2NCCCC21` (stereo not given), for which, in experiment [21], the Binding affinity (spec bound mg-1) was 0.91.

Turning to `O=C(O)[C@@H]1CCCC2NCCCC21` (stereo in doubt; form 1), the Displacement is below 10% in [1], below 10% in [4] and below 5% in experiment [6]. The compound also came in with an inhibition in experiment [5] below 5%. Further, the Binding affinity (spec bound mg-1) in experiment [22] amounted to 31.9; in [23], 55.3.

Turning to `NCC(CC(=O)O)c1ccc(Cl)cc1` (stereo not given) [BACLOFEN], the Displacement in experiment [1] was determined as 100%; in experiment [4], 15%. In the experiment filed under Rattus norvegicus, this compound returned a Conversion of 0.2%.

For the compound `C=C(C)[C@@H]1[C@H]2OC(=O)[C@@H]1[C@]1(O)C[C@H]3O[C@]34C(=O)O[C@H]2[C@]14C`, the Displacement in [6] came out at 90%.

`CC(C)NCC(O)c1ccc(O)c(O)c1` (stereo not given) [ISOPROTERENOL]: the Conversion in the experiment filed under Rattus norvegicus is on record as 0.84%.

Compound `CC(C)NCC(O)c1ccc(O)c(O)c1.NCC(CC(=O)O)c1ccc(Cl)cc1.O=C(O)C1CCCC2NCCCC21` (stereo not given) yielded a Conversion in the experiment filed under Rattus norvegicus of 2.65%.

For the compound `CC(C)NCC(O)c1ccc(O)c(O)c1.O=C(O)[C@@H]1CCCC2NCCCC21` (stereo in doubt; form 5), in the experiment filed under Rattus norvegicus, the Conversion is listed as 0.8%.

In the case of `CC(C)NCC(O)c1ccc(O)c(O)c1.NCC(CC(=O)O)c1ccc(Cl)cc1` (stereo not given), the Conversion in the experiment listed under Rattus norvegicus is listed as 2.56%.

In experiment [2], `CN1C(=O)CN=C(c2ccccc2)c2cc(Cl)ccc21` registered a Binding affinity (spec bound mg-1) of 29.3.
